Test: Toxicity liver stage against HepG2, at 10uM
Assay type: cell-based
Design: test concentration 10 uM, cell line HepG2-A16-CD81EGFP
Conditions: human, HepG2-A16-CD81EGFP cells; read-out: INHIBITION
Method in brief: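 Uninfected HepG2-A16-CD81EGFP cells, 3 × 10^3 per well, 1536-well, plated on prespotted compound at 10 μM final, parasite-free screening media added to match infected plates; puromycin 10 μM positive, DMSO 0.5% negative; run in parallel with 48 h PbLuc assay at 37 °C, 5% CO2; viability by CellTiter-Glo luminescence, normalized to controls.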

SMILES	cytotoxicity at 10 µM
CC(=O)N[C@H]1CCN2C(=O)[C@@H](Cc3c[nH]c4ccccc34)NC(=O)[C@H]12	-0.639%
COCCCNC(=O)c1cn(C(C)(C)C)c2ncccc12	0.0915%
O=c1cc2c(nn1CN1CCN(c3ccc(F)cc3)CC1)CCC2	-2.15%
COCC(=O)N1CCc2nc(C(=O)N(C)C)sc2CC1	15.5%
CCc1cnc(N2C[C@@H]3[C@@H](C(=O)NCC(C)C)CCS(=O)(=O)[C@@H]3C2)nc1	-135%
c1cncc(COCC2CN(Cc3ccco3)Cc3nccn3C2)c1 (stereo not given)	-157%
CCC(=O)N1CCC2(CC1)CC(NC(=O)N(C)C)c1cc(C)ccc12 (stereo not given)	8.39%
CC(C)NC(=O)N1CCC2(COCc3cnc(-c4ccccc4)nc32)C1 (stereo not given)	-0.311%
COCCNC(=O)c1c(-n2cnnn2)sc2c1CCCC2	3.51%
O=C(c1cnc2ccc(F)cc2c1NCc1ccco1)N1CCCCC1	9.34%
CN(C)CCNC(=O)CNC(=O)N1CCc2c([nH]c3ccc(Cl)cc23)C1	7.36%
COc1ccc2c(c1)CC(NC(=O)NCc1cccs1)CO2 (stereo not given)	7.52%
CC(C)N(C)C(=O)C1=NOC2(CCN(C(=O)c3ccc(Cl)cc3)C2)C1 (stereo not given)	-16.7%
CCn1cc(CN(C)C(=O)c2cc(C(F)(F)F)n(C)n2)cn1	10.4%
Cn1c(=O)n(C)c2nc(Cl)c(CC(=O)c3ccccc3)n2c1=O	-13.9%
CNC(=O)Cc1n[nH]c(-c2cncc(Br)c2)n1	-4.97%
Cc1cc(C)n(CC(=O)N2CCC(c3nc(C(C)C)no3)CC2)n1	9.1%
Cc1nc2[nH]cnc(Nc3cc(C)n(C)n3)c-2n1	6.69%
Cc1ccc(-c2cc(N)c(=O)n(C(C)C(N)=O)n2)o1 (stereo not given)	-1.89%
CNC(=O)C1CN(C(=O)Cc2ccc(OC)cc2)Cc2cn(C)nc21 (stereo not given)	2.99%
Cn1cc(CN2CCC(c3cc(COc4ccc(Cl)cc4)[nH]n3)C2)cn1 (stereo not given)	0.0085%
CCN(CC)CCCNCc1cc2cc(C)ccc2[nH]c1=O	-1.55%

SMILES	cytotoxicity at 10 µM
Cc1noc(C)c1CCC(=O)NCC1(O)CCN(c2ccccn2)C1 (stereo not given)	2.12%
CC(=O)N1CCOC(c2cncc(CCC(=O)N(C)C)n2)C1 (stereo not given)	-0.197%
CNC(=O)c1cnn2c(C3CCCN3C)ccnc12 (stereo not given)	3.74%
Cc1nc(C(=O)NCc2ccccn2)cc(C2CCCN2)n1 (stereo not given)	6.83%
Cc1nc2ccc(C(=O)N3CCC(COc4ccccn4)CC3)cc2[nH]1	-8.09%
Cc1cc(O)nc(C2CN(CCC(F)(F)F)CCO2)n1 (stereo not given)	-27.4%
CCNC(=O)C1(CC2CC(c3ccccc3OC)=NO2)CCOCC1 (stereo not given)	-26.8%
Cc1ccc2c(c1)C(=O)NCC1(CCN(Cc3ccccc3)CC1)O2	-26.9%
c1cnc(Nc2cncc(C3CCCN(c4cnccn4)C3)n2)nc1 (stereo not given)	-8.74%
Cn1cc(C(=O)N2CCN(c3ccc(F)cc3)CC2)ccc1=O	1.37%
CN(c1cccnc1N1CCCC1)S(=O)(=O)c1cccnc1	0.981%
OCCCN1CCCC1c1ccc(Br)cc1 (stereo not given)	2.94%
CC(C)C(CCO)NC(=O)Nc1ccc(-c2csnn2)cc1 (stereo not given)	-10%
O=C(NCC(F)(F)F)c1ccncc1	-19%
CC(C#N)CN(C)C(=O)CCNC(=O)OCC(F)(F)F (stereo not given)	3.89%
CCOCC(=O)N1CCC(C(O)c2ccc(F)cc2)CC1 (stereo not given)	-3.83%
Cc1[nH]nc2ncc(C(=O)N3CCN(CC(C)(C)O)CC3)cc12	-0.0414%
O=C(CN1CCCS1(=O)=O)Nc1ccc(OC2CCCC2)c(Cl)c1	-8.87%
CCc1ncc(C(=O)N2CCN(c3nc(C)cc(OC)n3)CC2)s1	1.1%
CC(NC(=O)NCCCn1ccnc1)c1nncn1C (stereo not given)	0.277%
Cc1cc(Br)ccc1NCC(=O)Nc1cc(C(C)(C)C)no1	5.09%
COCCn1cc(C(=O)N2CCCC2c2ccc(F)cc2)ccc1=O (stereo not given)	-0.12%

SMILES	cytotoxicity at 10 µM
Cc1ccc(-n2nnc(CC(=O)N3CCN(C(C)C)CC3)c2C)cc1	-3.36%
Cc1cccc(CNC(=O)Nc2ccn(CCCC(=O)N(C)C)n2)c1	2%
CCc1nccn1C1CCCN(C(=O)c2cnc[nH]2)C1 (stereo not given)	2.52%
CC(Oc1ccccc1C(F)(F)F)C(=O)NCC(=O)N1CCCC1 (stereo not given)	5.12%
O=C1CC(Cc2ccc(NC(=O)c3cccc(F)c3)cc2)C(=O)N1 (stereo not given)	-1.39%
CC(C)=CCS(=O)(=O)Cc1noc(CC(C)C)n1	-4.59%
Cn1cc(NC(=O)Cc2cccs2)c(=O)n(C)c1=O	0.393%
Cn1cc(S(=O)(=O)NC(=O)C2(c3cccc(Cl)c3)CC2)cn1	-10%
Cn1ccnc1COc1ccc(CSc2nnnn2C)cc1	-0.613%
CC(C)c1nc2n(n1)CC(NCC(=O)N(C)Cc1cccs1)CC2 (stereo not given)	-10.2%
c1cncc(CN2CCC(NCCc3ccc4c(c3)CCO4)CC2)c1	5.41%
COCCSc1ccc(C(C)NC(=O)Nc2cn[nH]c2)cc1 (stereo not given)	8.88%
CCc1cnccc1C(=O)NC1CCN(C(=O)OC)CC1	9.09%
CC(C)NC(=O)N(C)C1CCN(c2ccccc2Cl)C1=O (stereo not given)	-4.56%
Cc1cn2nc(Sc3nnc(C(C)C)n3C)sc2n1	2.3%
Brc1cccc(C2(CNCc3cc[nH]c3)CCOCC2)c1	8.95%
Cc1noc(C)c1CN(C)C(=O)CCn1c(=O)n(C)c2ccccc21	-6.67%
O=C(CSCc1ccncc1)N(Cc1ccsc1)C1CC1	-11.2%
CC(=O)NCCNC(=O)c1cnc(-c2ccccc2)nc1	6.56%
NC(=O)c1ccc(NC(=O)CCN2CCCC(N3CCCC3)C2)cc1 (stereo not given)	-8.59%
CCN1CCC(CC(=O)NCc2cc(C)nn2C)CC1	-14.5%
CN(C)C(C(=O)N1CCC(CCO)CC1)c1ccccc1F (stereo not given)	5.88%

SMILES	cytotoxicity at 10 µM
O=C(C1CC(=O)N(C2CC2)C1)N1CCC(Oc2ccccc2Cl)CC1 (stereo not given)	-7.54%
COCc1cc(CNC(=O)c2c(O)cccc2O)n[nH]1	-6.93%
C[C@@H]1CN(Cc2cn(C)nc2-c2ccccc2F)C[C@H](C)O1	-1.43%
COC(=O)[C@H]1C[C@@H](O)CCN1S(=O)(=O)c1c(C)cc(OC)c(C)c1C	-16.2%
Cc1nc2c(c(=O)n1C)CN(C(=O)C1CCN(C(=O)C3CCC3)CC1)C2	-3.54%
Cc1nccn1CCC1CCCCN1Cc1cccc(CCN)c1 (stereo not given)	0.106%
O=C(c1ccccc1)N1CCCC(Nc2ccc(F)cc2)C1 (stereo not given)	-3.09%
O=C(NCC(F)(F)F)C(c1cccnc1)N1CCOCC1 (stereo not given)	1.51%
CN(C)c1nc(-c2ccncc2)nc2c1CCN(C(=O)[C@H](N)CO)C2	8.01%
Cc1cc(N2CCN(C(=O)CCc3scnc3C)CC2)nc(N)n1	-49.2%
Cc1ccc(-c2nc3c([nH]2)CCNC3C(=O)O)c2cccnc12 (stereo not given)	5%
Cc1cc(NCCNS(C)(=O)=O)nc2cc3c(cc12)CCC3	2.9%
O[C@@]1(CNCC2(Cn3ccnc3)CC2)CCCN2CCCC[C@@H]21	5.09%
Cc1oc(-c2cc(F)cc(F)c2)nc1CN1C[C@@H](C)NC[C@@H]1C	-1.66%
CCNC(=O)[C@@H]1C[C@H](N)CN1C(=O)CCc1ccccc1Cl	4.79%
Cc1ccc2[nH]c(=O)cc(C(=O)NCCCn3nccc3C3CC3)c2c1	-4.35%
COCCN(Cc1nccs1)C(=O)c1c(C)cc(C)[nH]c1=O	0.0773%
CCCC1COCCN1Cc1ccc(S(=O)(=O)NC)cc1 (stereo not given)	-142%
Cc1cc(=O)[nH]c(CCNC(=O)C(c2ccc(F)cc2)N(C)C)n1 (stereo not given)	-9.78%
CC(C)c1cc(N2CCC(N)CC2)n2nccc2n1	-18.1%
CC(C)C(NC(=O)NCCNc1ncccn1)c1cccs1 (stereo not given)	2.71%
O=C(CCCc1ccccc1)N1CCC(Nc2cccnn2)CC1	-5.89%

SMILES	cytotoxicity at 10 µM
CCc1cnc(CN(C(C)=O)C2CCN(Cc3nccn3C)C2)o1 (stereo not given)	-8.13%
Cc1ccc(C(=O)N2CCN(CCc3ccccc3)CC2)c(=O)[nH]1	-7.1%
CCc1nc(C2CCCN2CC(=O)Nc2c(C)n[nH]c2C)no1 (stereo not given)	-3.79%
CCOc1ccc(Cl)c(C(=O)N2CCN(C(=O)c3ccoc3C)CC2)n1	-6.69%
COCCN1CCN(CCCS(=O)(=O)c2ccccc2)CC1C (stereo not given)	-9.31%
Cc1ccc(NC(=O)C2CSCN2C(=O)c2cc[nH]n2)c(C)c1 (stereo not given)	-6.1%
CNC(=O)NC(=O)CN1CCC(c2cccc(F)c2)C1 (stereo not given)	-8.75%
CC(Cn1cccn1)NC(=O)NCCc1ccc(Cl)s1 (stereo not given)	-3.56%
Cn1ncc(C(=O)N2CCCC(n3cccn3)C2)c1C1CC1 (stereo not given)	4.98%
Cc1cnn(CC2CCCCN2C(=O)Cc2csc(C)n2)c1 (stereo not given)	2.26%
O=C1NCCCCC1NCc1csc(-c2ccc(F)cc2)n1 (stereo not given)	-13.5%
COCc1nn(C(C)C)c2c1CCN(Cc1ccc(C)s1)C2	-5.82%
O=C(c1ccncc1)N1CCCC2(COCCN(c3ccccc3)C2)C1 (stereo not given)	2.31%
CCN1CCC2(CCC(=O)N2Cc2cccc(C)n2)CC1	5.08%
CC1=N[C@@]2(CC[C@@H]3CN(CC(=O)N(C)C)C[C@@H]32)C(=O)N1CC(C)C	9.66%
COC[C@H]1CC[C@@H]2[C@@H](CCN2Cc2ccco2)O1	-137%
COCc1ncn2c1CN(C(=O)c1ccc3ccccc3n1)CC2	8.42%
Cc1cnc(N2CCn3c(CN4CCOCC4)nnc3C2)nc1	-153%
CCc1ncnc2c1CCN(Cc1ccc3c(c1)OCO3)CC2	-139%
CN(C)C(=O)N1C[C@H](Oc2ccccn2)[C@H]2OCCC[C@H]21	6.07%
CN(C)S(=O)(=O)N1C[C@H]2CC[C@@H](C1)N(Cc1cccc(C#N)c1)C2	3.62%
O=C(Cn1c(=O)[nH]c2cn(-c3ccccc3)c(=O)n21)NC1CCCCC1	-0.2%

From ChEMBL document CHEMBL4513216, “Probing the Open Global Health Chemical Diversity Library for Multistage-Active Starting Points for Next-Generation Antimalarials” (ACS Infect Dis, 2020)
